Here are results for 2 compounds from ChEMBL document CHEMBL2021895 (Eur J Med Chem, 2012).

The subject of one test is HCT-116. Kind of test: Cytotoxicity against human HCT116 cells after 72 hrs using resazurin dye by microtiter plate fluorimeter analysis. The test is classed as functional. As to conditions: HCT-116, 72 h.
Test [1] in a line: Cytotoxicity against human H1299 cells after 72 hrs using resazurin dye by microtiter plate fluorimeter analysis. In kind it is functional. As to conditions: NCI-H1299, 72 h.
The subject of a further test is MDA-MB-231. Description: Cytotoxicity against human MDA-MB-231 cells after 72 hrs using resazurin dye by microtiter plate fluorimeter analysis. In kind it is functional. Particulars: MDA-MB-231, 72 h.
A further test concerns K562. Description: Cytotoxicity against human K562 cells after 72 hrs using resazurin dye by microtiter plate fluorimeter analysis. The test is classed as functional. As to conditions: K562, 72 h. A general note: The colour change of resazurin is a common sign of viable cells or microbes.
A short description of test [2]: Inhibition of sheep brain tubulin polymerization using DAPI by fluorescence assay. The arrangement: species or system Ovis aries. An outline of the steps:
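Tubulin purified by two assembly–disassembly cycles, in 0.1 M MES, 0.5 mM MgCl2, 1 mM EGTA, 1 mM GTP, pH 6.6 (about 2-3 mg/mL). Assembly followed by DAPI fluorescence at 37°C.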

On to `C=C(c1ccc(OC)c(O)c1)c1cc(OC)c(OC)c(OC)c1`, for which the GI50 (usually the concentration at which growth is held to half of that of the control) in the test with HCT-116 was determined as 3 nM; in test [1], 3 nM; in the test on MDA-MB-231 it was 4 nM; in the test on K562, 5 nM. Moreover, 2200 nM corresponded to half-maximal inhibition in test [2] (IC50).
On to `COc1ccc(/C=C\c2cc(OC)c(OC)c(OC)c2)cc1O` [COMBRETASTATIN A4], for which the concentration for 50% growth inhibition (GI50) in the test with HCT-116 was found to be 2 nM; in test [1] it was 5 nM; in the test on MDA-MB-231, 3 nM; in the test on K562, 4 nM.
